Test results from article PMC7089137 (Pharmaceutical Chemistry Journal, 2019).
≈ marks a conversion by molar mass, not a printed value.

Experiments:
Vaccina virus = test: microbe, parasite or virus in culture; format: cell-based, vaccinia virus Lederle strain; conditions: Orthopoxvirus vaccinia, HEL, read-out: EC50 Vaccina virus
[1] = system: L1210, CEM and HeLa cells; test: Cytostatic activity over the three tumor cell lines; format: cell-based
Procedure, shortened: (§1)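 Each well is seeded with (5–7.5) × 10^4 tumor cells and exposed to test compound at 100, 20, 4, 0.8, 0.16 and 0.032 μg/mL (5-fold dilutions). Cells grow at 37°C in humidified CO2: 48 h for murine L1210, 72 h for human CEM and HeLa. They are then counted with a Coulter counter. IC50 is the concentration halving proliferation, reported as mean ± SD of at least two to three independent experiments. Cisplatin is the reference.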

Reo virus-1 = test: Inhibition of virus-induced cytopathicity, reovirus-1 in Vero; format: cell-based; conditions: Vero cell cultures
Sindbis virus = test: Inhibition of virus-induced cytopathicity, Sindbis virus in Vero; format: cell-based; conditions: Vero cell cultures
Para influenza-3 virus = test: Inhibition of virus-induced cytopathicity, parainfluenza-3 virus in Vero; format: cell-based
[2] = system: human cervix carcinoma HeLa cells; test: Cytostatic assay, inhibition of HeLa cell proliferation; format: cell-based; conditions: 72 h, read-out: IC50 HeLa
Procedure, shortened: as §1

Punta Toro virus = test: Inhibition of virus-induced cytopathicity, Punta Toro virus in Vero; format: cell-based; conditions: Vero cell cultures

N#Cc1ccc(NC(=S)NN)cc1 [I, N-(4-cyanophenyl)hydrazinecarbothioamide]
EC50 (Vaccina virus): 45 to 50 µg/mL (≈ 234 to 260 µM)

CSc1ccc(NC(=S)NN)cc1 [II, N-(4-methylsulfanylphenyl)hydrazinecarbothioamide]
EC50 (Vaccina virus): 45 to 50 µg/mL (≈ 211 to 234 µM)

N#Cc1ccc(NC(=S)NN=Cc2ccccc2)cc1 [Ia, 2-Benzylidene-N-(4-cyanophenyl)hydrazinecarbothioamide]
cytostatic activity (in words) ([1]; tumor cell lines L1210, CEM, HeLa): did not show cytostatic activity

N#Cc1ccc(NC(=S)NN=Cc2ccc(N(CCCl)CCCl)cc2)cc1 [Ig, 2-{4-[Bis(2-chloroethyl)amino]benzylidene}-N-(4-cyanophenyl)hydrazinecarbo thioamide]
inhibitory activity against reovirus-1 (in words) (Reo virus-1): no inhibitory activity | inhibitory activity against Sindbis virus (in words) (Sindbis virus): no inhibitory activity | inhibitory activity against parainfluenza virus-3 (in words) (Para influenza-3 virus): no inhibitory activity | IC50 [2]: 0.3 µg/mL (≈ 0.714 µM) | IC50 ([1]; read-out: IC50 cytostatic activity): 0.3 to 2.5 µg/mL (≈ 0.714 to 5.95 µM) | inhibitory activity against Punta Toro virus (in words) (Punta Toro virus): no inhibitory activity
